ChEMBL document CHEMBL4831478, “Bispecific Estrogen Receptor α Degraders Incorporating Novel Binders Identified Using DNA-Encoded Chemical Library Screening” (J Med Chem, 2021)
Calls of active or inactive are those of the source. No cut-off for these calls is given here.

How the values were obtained:
Estrogen receptor [1] = target: Estrogen receptor (Homo sapiens, UniProt P03372, S463P); experiment: Binding affinity to ERalpha S463P mutant (unknown origin) expressed in Escherichia coli preincubated for 15 mins followed by ligand addition and measured after 1 hr by fluorescent polarization assay
Sequence of Estrogen receptor (Homo sapiens, UniProt P03372, S463P) (P03372 whole entry S463P, the tested form may be a part): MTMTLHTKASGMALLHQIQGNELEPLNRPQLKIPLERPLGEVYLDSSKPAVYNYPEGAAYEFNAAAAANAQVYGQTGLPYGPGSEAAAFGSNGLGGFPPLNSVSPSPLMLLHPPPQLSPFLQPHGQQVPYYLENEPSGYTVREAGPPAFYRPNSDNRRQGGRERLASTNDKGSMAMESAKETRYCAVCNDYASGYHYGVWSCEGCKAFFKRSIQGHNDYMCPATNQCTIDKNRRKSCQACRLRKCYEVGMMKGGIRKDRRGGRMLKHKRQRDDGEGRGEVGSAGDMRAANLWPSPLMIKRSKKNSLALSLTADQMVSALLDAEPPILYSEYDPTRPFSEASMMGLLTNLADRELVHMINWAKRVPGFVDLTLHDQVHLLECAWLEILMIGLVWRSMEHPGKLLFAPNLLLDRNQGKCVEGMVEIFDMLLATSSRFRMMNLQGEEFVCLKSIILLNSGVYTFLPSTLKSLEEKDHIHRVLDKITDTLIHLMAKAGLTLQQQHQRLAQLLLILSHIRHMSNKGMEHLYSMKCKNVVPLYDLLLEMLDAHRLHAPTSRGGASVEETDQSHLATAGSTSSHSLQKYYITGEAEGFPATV
Procedure, shortened: (§1)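 ERα LBD (aa 307–554), WT or D538G, S463P, Y537S, with N-terminal Avi-Tev-His tag, expressed in E. coli T7 Express (20 °C, 12 h, IPTG). Purified by Ni-NTA then size exclusion. Compound preincubated with protein 15 min, fluorescent ligand added, 1 h at room temperature. FP read ex 485/em 535 nm; duplicate runs averaged.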

Estrogen receptor [2] = target: Estrogen receptor (Homo sapiens, UniProt P03372, D538G); experiment: Binding affinity to ERalpha D538G mutant (unknown origin) expressed in Escherichia coli preincubated for 15 mins followed by ligand addition and measured after 1 hr by fluorescent polarization assay; procedure, shortened: as §1
Sequence of Estrogen receptor (Homo sapiens, UniProt P03372, D538G) (P03372 whole entry D538G): as the sequence (P03372 whole entry S463P, the tested form may be a part) above, with P463S, D538G counted along it

Estrogen receptor [3] = target: T1, Estrogen receptor (Homo sapiens, UniProt P03372); experiment: Induction of ERalpha degradation in human MCF7 cells assessed as decrease in ERalpha protein expression incubated for 24 hrs by Western blot analysis; format: cell-based
T1 sequence (P03372 whole entry): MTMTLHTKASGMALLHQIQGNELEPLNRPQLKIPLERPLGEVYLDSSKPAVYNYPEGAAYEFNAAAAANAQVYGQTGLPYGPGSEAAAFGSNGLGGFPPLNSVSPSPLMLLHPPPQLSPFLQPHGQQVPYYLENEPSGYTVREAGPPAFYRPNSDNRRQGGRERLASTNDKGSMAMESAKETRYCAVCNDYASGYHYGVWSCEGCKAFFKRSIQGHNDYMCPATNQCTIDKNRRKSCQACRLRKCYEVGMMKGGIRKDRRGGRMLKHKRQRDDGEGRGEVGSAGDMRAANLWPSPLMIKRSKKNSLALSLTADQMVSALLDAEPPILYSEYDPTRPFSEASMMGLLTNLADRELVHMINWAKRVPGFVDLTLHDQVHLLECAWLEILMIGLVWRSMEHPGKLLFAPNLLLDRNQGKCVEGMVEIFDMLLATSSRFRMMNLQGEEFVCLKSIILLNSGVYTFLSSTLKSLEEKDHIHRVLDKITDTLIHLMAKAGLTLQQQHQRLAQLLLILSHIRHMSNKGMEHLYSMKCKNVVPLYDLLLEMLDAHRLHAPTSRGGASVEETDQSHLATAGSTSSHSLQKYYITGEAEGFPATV

[4] = target: T2, Estrogen receptor (Homo sapiens) (UniProt P03372); experiment: (§2) Antagonist activity at ERalpha in human MCF7 cells assessed as reduction in PGR gene expression incubated for 24 hrs by qPCR analysis; format: cell-based; conditions: filed as antagonist
T2 sequence (whole entry): T1 sequence (P03372 whole entry)
Procedure, shortened: (§3)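 MCF7 cells in complete media, incubated 72 h, then dosed in a 6-point series (0.5% DMSO final) for 24 h at 37 °C. RNA extracted, cDNA made, TaqMan qPCR for progesterone receptor normalized to TBP. Comparative CT (ΔΔCT) used for dose-response curves.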

Estrogen receptor [5] = target: T1, Estrogen receptor; experiment: as §2; format: cell-based; procedure, shortened: as §3
MCF7 [6] = experiment: Antiproliferative activity against human MCF7 cells assessed as reduction in cell viability preincubated with estradiol for 30 mins followed by compound addition and measured after 7 days by CellTiter-Glo assay; format: functional, cell-based
Procedure, shortened: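 MCF7 cells seeded in hormone-deprived media for 72 h. All wells except minimum-signal controls received 0.1 nM estradiol for 30 min, then compound in a 10-point dose series. Incubated 7 days at 37 °C, 5% CO2; ATP content read by CellTiter-Glo 2.0. Duplicate runs averaged.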

[7] = target: T2, Estrogen receptor (Homo sapiens); experiment: Induction of ERalpha degradation in human MCF7 cells assessed as reduction in ERalpha expression at 1 uM after 2 hrs by Western blotting analysis; format: cell-based
Procedure, shortened: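 MCF7 cells in hormone-deprived media (agonist mode) or full-serum media (antagonist mode) were treated with 1 μM compound over a 48 h time course. Cells were lysed and ERα was detected by western blot, with tubulin as the normalizer.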

Estrogen receptor [8] = target: T1, Estrogen receptor; experiment: Induction of ERalpha degradation in human MCF7 cells assessed as decrease in ERalpha protein expression preincubated for 2 hrs followed by compound washout and measured after 22 hrs by Western blotting analysis; format: cell-based
Procedure, shortened: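 MCF7 in-cell western: 2 h compound treatment, washout, cells collected 22 h later, compared with continuous 24 h treatment; ERα normalized to tubulin.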

Estrogen receptor [9] = target: T1, Estrogen receptor; experiment: Induction of ERalpha degradation in human MCF7 cells assessed as decrease in ERalpha protein expression incubated for 48 hrs in presence of VHL298 by Western blotting analysis; format: cell-based
Procedure, shortened: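 MCF7 in-cell western for ERα normalized to tubulin after dose titration co-treated with VHL298 at 5 μM, 48 h total treatment before collection.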

[10] = target: T2, Estrogen receptor (Homo sapiens); experiment: Induction of ERalpha degradation in human T47D cells assessed as decrease in ERalpha protein expression incubated for 24 hrs by Western blotting analysis; format: cell-based
Procedure, shortened: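 T47D cells were treated with increasing doses for 24 h. Lysates were western blotted with rabbit anti-ERα, and actin served as the loading control. DC50 was read from the dose series.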

MCF7 [11] = experiment: Antiproliferative activity against human MCF7 cells assessed as growth inhibition incubated for 7 days by CellTiter-Glo assay; format: functional; conditions: MCF7, 168 h, time 7 day
Procedure, shortened: (§4)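 Breast lines from ATCC, maintained in ATCC-specified media, treated with increasing compound doses in full-serum (complete) media for 7 days. Relative cell number measured by CellTiter-Glo ATP read-out.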

ZR-75-1 = experiment: Antiproliferative activity against human ZR-75-1 cells assessed as growth inhibition incubated for 7 days by CellTiter-Glo assay; format: functional; conditions: ZR-75-1, 168 h, time 7 day; procedure, shortened: as §4
MDA-MB-231 = experiment: Antiproliferative activity against human MDA-MB-231 cells assessed as growth inhibition incubated for 7 days by CellTiter-Glo assay; format: functional; conditions: MDA-MB-231, 168 h, time 7 day; procedure, shortened: as §4
[12] = Cytotoxicity against human MCF-10A cells assessed as growth inhibition incubated for 7 days by CellTiter-Glo assay; format: cell-based; conditions: time 7 day; procedure, shortened: as §4
[13] = Solubility of compound; format: physicochemical
[14] = Apparent permeability of compound across apical to basolateral side in MDCK cells; format: ADME, cell-based, Canis lupus familiaris; conditions: dog
[15] = Microsomal stability in mouse liver microsomes assessed as intrinsic clearance measured upto 60 mins; format: ADME, Microsome; conditions: read-out: CLH
Procedure, shortened: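 Compounds at 2 μM final incubated with pooled human or male mouse liver microsomes. Percent remaining measured at 0, 15, 30, 45 and 60 min and used to calculate in vitro half-life.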

[16] = Clearance in CD1 mouse at 0.3 mg/kg, iv administered as cassette dosing […]; format: ADME, organism-based; conditions: in vivo
[17] = Cmax in CD1 mouse at 10 mg/kg, sc administered as single dose […]; format: ADME, organism-based; design: route subcutaneous, dose 10 mg/kg; conditions: in vivo
Mus musculus = experiment: Induction of ERalpha degradation in CD1 mouse xenografted with human MCF7 cells assessed as reduction in ERalpha level at 10 mg/kg, sc measured after 3 days by Western blotting analysis; format: functional, organism-based; conditions: time 3.0 day
[18] = Drug uptake in CD1 mouse tumor xenografted with human MCF7 cells 10 mg/kg, sc measured after 3 hrs post last dose; conditions: in vivo
[19] = Drug uptake in CD1 mouse plasma xenografted with human MCF7 cells 10 mg/kg, sc measured after 3 hrs post last dose; conditions: in vivo

- IC50 (Estrogen receptor [1]): 203 nM
- IC50 (Estrogen receptor [2]): 517 nM
- DC50 (Estrogen receptor [3]): 4.5 nM
- Activity [4]: Dose-Dependent Effect
- EC50 (Estrogen receptor [5]): 27 nM
- EC50 (MCF7 [6]): 14 nM
- Activity [7]: Active
- DC50 (Estrogen receptor [8]): 37 nM
- DC50 (Estrogen receptor [9]): 14 nM
- Activity [10]: Active
- GI50 (MCF7 [11]): 13.8 nM
- GI50 (MDA-MB-231): > 10 µM
- solubility [13]: < 0.2 µM
- Papp A→B [14]: < 0.1 ×10⁻⁶ cm/s
- microsomal CLint [15]: 249 µL/min/mg
- clearance [16]: 23 mL/min/kg
- Cmax [17]: 2130 nM
- Drug uptake [18]: Active
- Drug uptake [19]: Active
SMILES: Cc1ncsc1-c1ccc([C@@H](C)NC(=O)[C@@H]2C[C@@H](O)CN2C(=O)[C@H](NC(=O)COCCOCc2cn(CCOc3ccc(N(Cc4cccc(O)c4Cl)CC4(c5ccccc5F)CCCC4)cc3)nn2)C(C)(C)C)cc1
- GI50 (ZR-75-1): 40.9 nM
- GI50 at 168 h [12]: > 10 µM
- Activity (Mus musculus): Active
